Legend:
Hepatitis C virus [1] = experiment: Antiviral activity against Hepatitis C virus genotype 1b by FRET assay; type: functional, organism-based, Hepacivirus hominis
Summary of the method: (§1)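 EC50 values are means of at least two experiments, with at most threefold variation between them.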

[2] = Metabolic stability in rat liver microsomes assessed as compound remaining after 10 mins; type: ADME, Microsome; conditions: read-out: Stability
Summary of the method: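 Compound incubated with rat liver microsomes for 10 min; read-out is the percentage of parent remaining.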

Hepatitis C virus [3] = experiment: Antiviral activity against Hepatitis C virus genotype 1a by ELISA; type: functional, organism-based, Hepacivirus hominis, subtype 1a; summary of the method: as §1
[4] = test system: Bovine viral diarrhea virus 1; experiment: Antiviral activity against Bovine viral diarrhea virus by luciferase assay; type: functional, organism-based; summary of the method: as §1
Rattus norvegicus = experiment: (§2) AUC (0 to 4 hrs) in rat at 5 mg/kg, po; type: ADME, organism-based, Plasma; set-up: time < 4 hr, dose 5 mg/kg, route oral; conditions: in vivo, 4 h, BLD = below limit of detection
Summary of the method: (§3)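 Rat 4 h PK screen: 2 mg/kg IV and 5 mg/kg PO, each dose as its line states. Plasma sampled 5 times (0.17, 0.5, 1, 2 and 4 h); n = 2 rats.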

[5] = Permeability of the compound across human Caco2 cells; type: ADME, cell-based; conditions: Caco-2, read-out: permeability
[6] = AUC (0 to 4 hrs) in rat at 2 mg/kg, iv; type: ADME, organism-based; set-up: time < 4 hr, dose 2 mg/kg, route intravenous; conditions: plasma; summary of the method: as §3
[7] = Clearance in rat at 2 mg/kg, iv after 4 hrs; type: ADME, organism-based; set-up: dose 2 mg/kg, route intravenous; conditions: in vivo; summary of the method: as §3
[8] = as §2; type: ADME, organism-based, Plasma; set-up: time < 4 hr, dose 5 mg/kg, route oral; conditions: plasma; summary of the method: as §3

Row | SMILES | EC50 (Hepatitis C virus [1]) [nM] | remaining at 10 min [2] [%] | EC50 (Hepatitis C virus [3]) [nM] | EC50 [4] [nM] | AUC (Rattus norvegicus) | Papp [5] [nm/s] | EC50 (Hepatitis C virus [1]; Hepatitis C virus, genotype 1b) [nM] | AUC(0-t) at 4 h [6] [nM·h] | clearance [7] [L/h/kg] | EC50 (Hepatitis C virus [3]; Hepatitis C virus, subtype 1a) [nM] | EC50 ([4]; Bovine viral diarrhea virus isolates and strains) [nM] | AUC(0-t) at 4 h [8] [nM·h]
1 | CN1CCN(C(C(=O)N2CCC[C@H]2C(=O)Nc2ccc(C#Cc3ccc(NC(=O)[C@@H]4CCCN4C(=O)C(c4ccccc4)N4CCN(C)CC4)cc3)cc2)c2ccccc2)CC1 (stereo in doubt; 5i.1) | 0.152 | 100 | < 4.6 | > 3330 | BLD | < 15 |  |  |  |  |  | 
2 | CC(=O)N[C@H](C(=O)N1CCC[C@H]1C(=O)Nc1ccc(C#Cc2ccc(NC(=O)[C@@H]3CCCN3C(=O)[C@@H](NC(C)=O)c3ccccc3)cc2)cc1)c1ccccc1 |  | 100 |  |  |  | < 15 | 0.005 | 2110 | 0.798 | 24 | > 10000 | 93

From ChEMBL document CHEMBL2401736, “HCV NS5A replication complex inhibitors. Part 5: discovery of potent and pan-genotypic glycinamide cap derivatives” (Bioorg Med Chem Lett, 2013)
